Data set [1] has as its target T1, 5-hydroxytryptamine receptor 6 (Homo sapiens, UniProt P50406). Put plainly: Antagonist activity at human 5-HT6R expressed in human HeLa cells assessed as inhibition of 5-HT-induced cAMP levels pre-treated for 10 mins before 30 mins stimulation with 5-HT by D2-dye based HTRF assay. The format is functional, cell-based. Put shortly: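 HeLa cells stably expressing human 5-HT6 receptor, kept at 37°C in 5% CO2/95% air, suspended in PBS with 2 mM IBMX. Compound pretreatment 10 min, then 100 nM 5-HT stimulation 30 min. d2-labelled cAMP and cryptate-labelled anti-cAMP antibody added, 1 h at room temperature. Fluorescence read at 314 nm excitation, 668 and 620 nm emission.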

Data set [2] deals with T1, 5-hydroxytryptamine receptor 6. Put plainly: Inhibition of ligand binding to human 5-HT6R at 10 uM relative to control.
Data set [3] addresses Voltage-gated inwardly rectifying potassium channel KCNH2 (Homo sapiens, UniProt Q12809). Put plainly: Inhibition of human ERG expressed in CHOK1 cells by patch clamp method.
Data set [4] concerns Rattus norvegicus. Put plainly: Antineuropathic pain activity in rat spinal nerve ligation model assessed as effect on mechanical allodynia by measuring frequency of paw withdrawal at 100 mg/kg, po measured up to 3 hrs. Format: functional, organism-based. The procedure, abridged: (§1)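 Rats with spinal nerve ligation neuropathic injury, dosed orally at 100 mg/kg (n = 3–6 per group). Allodynia tested before injury, before dosing (post-injury day 14), and 1, 3 and 5 h after dosing. Values compared with pre-administration values by paired t-test, P < 0.05.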

Data set [5] deals with CYP2C9 (Homo sapiens, UniProt P08684). Put plainly: Inhibition of recombinant human CYP2C9 expressed in baculosomes assessed as remaining activity at 10 uM preincubated for 10 mins followed by Vivid CYP450 substrate addition in presence of NADP+ by fluorescence assay relative to miconazole. Format: ADME. Conditions: probe Vivid CYP450 substrate, read-out: Activity. Put shortly: (§2)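 Remaining percent CYP activity measured at 10 µM test concentration. Values are means ± SD of triplicate experiments.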

For data set [6], the target named is CYP2D6 (Homo sapiens, UniProt P10635). As to the kind of experiment: Inhibition of recombinant human CYP2D6 expressed in baculosomes assessed as remaining activity at 10 uM preincubated for 10 mins followed by Vivid substrate addition in presence of NADP+ by fluorescence assay relative to […]. Conditions: probe Vivid substrate, read-out: Activity. The format is ADME. The procedure, abridged:
as §2

Data set [7] addresses CYP3A4 (Homo sapiens, UniProt P08684). As to the kind of experiment: Inhibition of recombinant human CYP3A4 expressed in baculosomes assessed as remaining activity at 10 uM preincubated for 10 mins followed by Vivid CYP450 substrate addition in presence of NADP+ by fluorescence assay relative to ketoconazole. The following applies: probe Vivid CYP450 substrate, read-out: Activity. Format: ADME. Put shortly: as §2

Data set [8] has as its system Rattus norvegicus. As to the kind of experiment: Antineuropathic pain activity in rat spinal nerve ligation model assessed as effect on cold allodynia by measuring paw withdrawal response at 100 mg/kg, po measured up to 5 hrs. Format: functional, organism-based. Put shortly: as §1
In data set [9] the test system is Rattus norvegicus. As to the kind of experiment: Poteny index, ratio of gabapentin to test compound antineuropathic pain activity in rat spinal nerve ligation model assessed as effect on mechanical allodynia by measuring frequency of paw withdrawal at 100 mg/kg, po. Format: functional.

Calls of active or inactive are those of the source. No cut-off for these calls is given here.

T1 sequence (P50406 whole entry): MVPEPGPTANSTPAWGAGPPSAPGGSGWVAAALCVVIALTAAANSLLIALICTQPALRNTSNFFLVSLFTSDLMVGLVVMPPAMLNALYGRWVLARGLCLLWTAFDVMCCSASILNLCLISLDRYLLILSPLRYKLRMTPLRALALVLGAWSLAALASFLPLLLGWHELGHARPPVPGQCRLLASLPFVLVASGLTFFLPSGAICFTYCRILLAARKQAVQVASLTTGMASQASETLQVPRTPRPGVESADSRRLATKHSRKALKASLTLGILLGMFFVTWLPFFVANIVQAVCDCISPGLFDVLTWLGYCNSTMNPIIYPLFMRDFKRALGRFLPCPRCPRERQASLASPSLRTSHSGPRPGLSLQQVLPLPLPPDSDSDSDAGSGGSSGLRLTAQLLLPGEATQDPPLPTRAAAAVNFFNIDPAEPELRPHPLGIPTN
CYP2D6, sequence (P10635 whole entry): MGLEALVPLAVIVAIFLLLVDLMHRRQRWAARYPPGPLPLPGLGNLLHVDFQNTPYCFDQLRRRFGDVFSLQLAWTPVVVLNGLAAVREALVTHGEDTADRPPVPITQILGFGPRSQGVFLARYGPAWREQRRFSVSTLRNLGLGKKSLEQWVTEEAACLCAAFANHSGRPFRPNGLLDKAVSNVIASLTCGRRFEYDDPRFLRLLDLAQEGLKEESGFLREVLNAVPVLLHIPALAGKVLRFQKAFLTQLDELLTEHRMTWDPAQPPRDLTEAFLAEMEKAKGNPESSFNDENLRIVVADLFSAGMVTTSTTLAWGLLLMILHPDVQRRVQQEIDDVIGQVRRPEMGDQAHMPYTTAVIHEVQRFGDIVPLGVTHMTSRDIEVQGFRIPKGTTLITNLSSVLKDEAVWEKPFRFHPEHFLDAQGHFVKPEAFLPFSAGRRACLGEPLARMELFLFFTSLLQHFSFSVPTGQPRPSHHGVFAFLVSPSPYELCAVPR
CYP3A4, sequence (P08684 whole entry): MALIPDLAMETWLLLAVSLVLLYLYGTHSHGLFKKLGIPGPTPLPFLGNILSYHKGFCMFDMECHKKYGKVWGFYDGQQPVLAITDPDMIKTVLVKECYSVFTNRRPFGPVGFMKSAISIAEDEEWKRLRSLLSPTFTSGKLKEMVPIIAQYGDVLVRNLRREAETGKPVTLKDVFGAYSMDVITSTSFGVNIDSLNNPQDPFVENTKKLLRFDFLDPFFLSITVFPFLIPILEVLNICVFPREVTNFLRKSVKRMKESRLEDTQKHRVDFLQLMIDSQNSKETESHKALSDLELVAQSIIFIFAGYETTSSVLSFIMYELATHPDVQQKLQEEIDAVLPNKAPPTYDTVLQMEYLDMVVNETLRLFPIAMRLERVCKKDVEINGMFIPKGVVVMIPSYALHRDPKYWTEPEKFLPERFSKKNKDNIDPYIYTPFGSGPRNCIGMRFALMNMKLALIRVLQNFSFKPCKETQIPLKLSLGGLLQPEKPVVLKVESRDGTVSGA
Voltage-gated inwardly rectifying potassium channel KCNH2, sequence (Q12809 whole entry): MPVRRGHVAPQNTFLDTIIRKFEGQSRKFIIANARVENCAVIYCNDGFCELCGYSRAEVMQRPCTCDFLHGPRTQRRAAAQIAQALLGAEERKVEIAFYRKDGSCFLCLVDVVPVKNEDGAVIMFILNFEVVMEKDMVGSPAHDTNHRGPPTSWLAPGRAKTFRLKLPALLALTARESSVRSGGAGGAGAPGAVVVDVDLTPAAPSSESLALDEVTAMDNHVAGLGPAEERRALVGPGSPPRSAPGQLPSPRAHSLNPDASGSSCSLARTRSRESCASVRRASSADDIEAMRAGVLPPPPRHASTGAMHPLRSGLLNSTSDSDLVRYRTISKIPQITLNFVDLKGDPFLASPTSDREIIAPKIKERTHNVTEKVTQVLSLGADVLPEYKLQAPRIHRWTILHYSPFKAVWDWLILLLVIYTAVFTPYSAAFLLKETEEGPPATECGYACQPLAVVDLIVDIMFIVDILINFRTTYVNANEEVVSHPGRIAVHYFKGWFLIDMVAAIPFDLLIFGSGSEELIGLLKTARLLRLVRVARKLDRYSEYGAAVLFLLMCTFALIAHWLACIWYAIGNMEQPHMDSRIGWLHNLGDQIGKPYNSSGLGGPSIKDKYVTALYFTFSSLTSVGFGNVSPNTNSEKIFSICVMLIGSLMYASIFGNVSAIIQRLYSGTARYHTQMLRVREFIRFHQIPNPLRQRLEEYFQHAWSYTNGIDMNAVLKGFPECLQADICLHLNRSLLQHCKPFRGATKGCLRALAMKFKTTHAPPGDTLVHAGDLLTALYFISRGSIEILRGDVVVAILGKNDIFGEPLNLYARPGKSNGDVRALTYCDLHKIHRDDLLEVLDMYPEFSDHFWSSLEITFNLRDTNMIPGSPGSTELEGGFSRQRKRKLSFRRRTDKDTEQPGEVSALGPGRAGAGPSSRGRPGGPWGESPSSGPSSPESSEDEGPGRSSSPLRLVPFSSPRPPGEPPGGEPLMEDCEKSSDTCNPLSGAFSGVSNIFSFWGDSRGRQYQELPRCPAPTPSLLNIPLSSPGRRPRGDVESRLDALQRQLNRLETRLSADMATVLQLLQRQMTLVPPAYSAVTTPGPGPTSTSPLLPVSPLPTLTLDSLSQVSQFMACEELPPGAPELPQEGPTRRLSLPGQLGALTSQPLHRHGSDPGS
CYP2C9, sequence (P08684 whole entry): as the sequence (P08684 whole entry) above

A word on the IC50: it is the midpoint of a concentration-inhibition curve. Usually inhibition stands for the change of the read-out against control, counted positive when it falls. Consider `O=C1c2[nH]nc(NS(=O)(=O)c3ccc4ccccc4c3)c2CCN1CC1CCNCC1`, for which the IC50 in [1] was 310 nM. For the same compound, in [2], the inhibition is 94.1%.
Taken in the same sequence, the figures for `CC(C)Cc1cc(CNS(=O)(=O)c2ccc(C(C)(C)C)cc2)nn1-c1ccccc1` were 8780 nM and 51.1%.
With `CC(C)Cc1cc(CNS(=O)(=O)c2cccc3ccccc23)nn1-c1ccccc1`, the IC50 in data set [1] was determined as 2430 nM. Also, the inhibition in data set [2] came out at 77.7%.
With `CC(C)Cc1cc(CNS(=O)(=O)c2cccc3cccnc23)nn1-c1ccc(F)cc1`, the figures for the 50% inhibitory concentration (IC50) in data set [3] and in data set [1] were 1600 nM and 1780 nM, respectively. The Activity result in [4] was “Active”. The activity at 10 µM in [5] worked out at 3.87%; in [6], 64.8%; in data set [7], 34.5%. Also, the Activity result in data set [8] is “inactive”. Also, the inhibition in data set [2] was 93.4%. For the same compound, in [9], the Ratio was found to be 60.
Consider `CC(C)Cc1cc(CNS(=O)(=O)c2cccc(Cl)c2)nn1-c1ccccc1`, for which, in data set [1], the concentration for half-maximal inhibition (IC50) turned out to be 10900 nM. The inhibition in data set [2] worked out at 40.8%.
As for `Cc1c(Cl)cccc1S(=O)(=O)NCc1cc(CC(C)C)n(-c2ccccc2)n1`, the IC50 in [1] came out at 4010 nM. In addition, the inhibition in [2] came to 72.3%.
`CC(C)Cc1cc(CNS(=O)(=O)c2ccccc2)nn1-c1ccccc1`: the inhibition in data set [2] was determined as 11.3%.
On to `CC(C)Cc1cc(CNS(=O)(=O)c2c(Cl)cccc2Cl)nn1-c1ccccc1`, for which the 50% inhibitory concentration (IC50) in [1] stood at 5650 nM. In data set [2], the inhibition stood at 59.4%.
On to `CC(C)Cc1cc(CNS(=O)(=O)c2cccc(F)c2)nn1-c1ccccc1`, for which the inhibition in [2] came to 19.5%.
Take `CC(C)Cc1cc(CNS(=O)(=O)Cc2cccc3ccccc23)nn1-c1ccccc1`: the inhibition in data set [2] is 28.7%.
Regarding `CC(C)Cc1cc(CNS(=O)(=O)c2cccc3cccnc23)nn1-c1ccccc1`, in data set [4], the Activity entry is “Active”. In data set [1], the IC50 worked out at 1420 nM. Further, the activity at 10 µM in [6] came to 119%; in data set [7], 52.2%. In data set [8], the Activity entry is “inactive”. In [2], the inhibition is 106%.
As for `NCC1(CC(=O)O)CCCCC1`, the Activity result in [4] was “Active”.
`CC(C)Cc1cc(CNS(=O)(=O)c2ccc3ccccc3c2)nn1-c1ccccc1`: the IC50 in data set [1] was 3300 nM. In addition, the inhibition in data set [2] amounted to 67.8%.
As to `CC(C)Cc1cc(CNS(=O)(=O)Cc2cccc3ccccc23)nn1-c1ccc(F)cc1`, the inhibition in data set [2] was determined as 36.1%.

Values taken from ChEMBL document CHEMBL4052782, “Neuropathic pain-alleviating effects of pyrazole-conjugated arylsulfonamides as 5-HT6 receptor antagonists” (Bioorg Med Chem Lett, 2017).
